Measurements of several laboratories.
Compare with care: the assays were run in different laboratories.
Read-out: cell growth or viability

Cn1nnc2c(C(N)=O)ncn2c1=O — EC50 (Hs746T): > 1000 µM
COc1cc(Nc2nccc(-c3cnn4nc(OC)ccc34)n2)cc(C(F)(F)F)c1 — IC50 (U2OS; ATP luminescence): 0.39 µM
CCCCCCCCCCCCNC(=S)NCCCC[C@H](NS(C)(=O)=O)C(=O)N[C@@H](C)C(=O)N[C@@H](CCCNC(=N)N)C(N)=O — EC50 (HeLa; MTT; 72 h): 28.9 to 39.1 µM
N[C@@H]1CCCN(c2c(/C=C3\SC(=O)NC3=O)cccc2-c2ccccc2)C1 — GI50 (KMS-11; thymidine uptake): 4.67 µM
N[C@@H](CC(=O)N1CCN(C(c2ccc(F)cc2)c2ccc(F)cc2)CC1)C(=O)N1Cc2ccccc2C1 — IC50 (HEL; ATP luminescence; 48 h): 31.7 µM
CCCCCCCCCCCCNC(=S)NCCCC[C@H](NS(C)(=O)=O)C(=O)N[C@H](C)C(=O)N[C@@H](CCCNC(=N)N)C(=O)N1CCOCC1 — EC50 (HeLa; MTT; 72 h): 89.8 to 126 µM
COc1cc(-c2ncn(/C=C\C(=O)OC(C)C)n2)cc(C(F)(F)F)c1 — IC50 (SKM-1; 72 h): 0.08 µM
COc1ccc(-c2ccc(-c3ccc(C(=N)N)nc3)s2)cc1Cl — GI50 (UACC-62; SRB): 1.76 µM
Cc1ccc(NC(=O)c2ccc(CN3CCN(C)CC3)cc2)cc1Nc1nccc(-c2cccnc2)n1 — inhibition (HeLa; MTT; 1 µM, 48 h): 11%
COc1cc(C(=O)Nc2cc(OC)c3ccccc3n2)nc(C(=O)Nc2cc(OC)c3ccccc3n2)c1 — IC50 (U2OS; ATP luminescence; 72 h): > 40 µM
COc1cccc(Oc2ccccc2NC(=O)CNC(=O)c2cccc3ccccc23)c1 — GI50 (Hs-578T; SRB; 48 h): 0.38 µM
CC[C@@H](C)[C@H](N)C(=O)N1Cc2ccccc2C1 — IC50 (NB-4; ATP luminescence; 48 h): 1.5 µM
COc1cc(-c2ccc(-c3ccc(C(=N)N)nc3)s2)cc(OC)c1OC — GI50 (SK-MEL-2; SRB): 2.09 µM
